# Reference: ChEMBL document CHEMBL1139875, “Discovery of 4-aminobutyric acid derivatives possessing anticonvulsant and antinociceptive activities: a hybrid pharmacophore approach” (2007)
# Active and inactive are the calls of the source. No cut-off for these calls is given here.
# Experiments:
# Mus musculus [1] = assay: Anticonvulsant activity in Swiss Albino mouse at 300 mg/kg, ip after 0.5 hr by scPIC test; format: functional, organism-based; parameters: dose 300 mg/kg
# How it was run: (§1)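 Mice (Swiss, 20-25 g) given i.p. doses of 30, 100 and 300 mg/kg under ADD program protocols, three per group, examined at 0.5 and 4 h in MES, scPTZ, scSTY or scPIC seizure tests. Value is the minimum dose protecting half or more of the mice.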
# Mus musculus [2] = assay: Anticonvulsant activity in Swiss Albino mouse at 300 mg/kg, ip after 4 hrs by scPIC test; format: functional, organism-based; parameters: dose 300 mg/kg; how it was run: as §1
# Rattus norvegicus [3] = assay: Effect on spontaneous pain in Sprague-Dawley rat SNL model assessed as duration of paw withdrawal at 100 mg/kg, ip after 2.5 hrs; format: functional; settings: route intraperitoneal
# How it was run: (§2)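 Rats underwent left L5 spinal nerve ligation (Kim and Chung) under i.p. pentobarbital (65 mg/kg). Spontaneous pain is recorded for 5 min after 10 min acclimatization, as cumulative duration the ipsilateral paw is lifted, excluding locomotor lifts. Dosing is 100 mg/kg i.p. in 30% v/v PEG 400/water, with testing at 0.5–2.5 h. Four rats, mean ± SEM versus predrug, one-way ANOVA with Bonferroni.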
# Rattus norvegicus [4] = assay: Anti-cold allodynia effect in Sprague-Dawley rat SNL model assessed as duration of paw withdrawal 100 mg/kg, ip after 1.5 hrs; format: functional; settings: route intraperitoneal
# How it was run: (§3)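 Left L5 spinal nerve ligation under pentobarbital (65 mg/kg i.p.). Allodynic rats dosed i.p. 100 mg/kg, vehicle 30% v/v PEG 400 in water. Acetone (100-200 µL) misted onto midplantar affected paw after 10 min acclimatization; paw withdrawal duration, mean of three samples at least 3 min apart; n = 4 rats.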
# Rattus norvegicus [5] = assay: Anti-dynamic allodynia effect in Sprague-Dawley rat SNL model assessed as latency to paw withdrawal 100 mg/kg, ip after 2 hrs; format: functional; settings: route intraperitoneal
# How it was run: (§4)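 Left L5 spinal nerve ligation rats, tested preoperatively and 9 days postoperatively, then given 100 mg/kg i.p. (vehicle 30% v/v PEG 400 in water). After 10 min acclimatization, plantar surface of affected paw stroked mildly with a cotton-bud; paw lift response recorded. n = 4; retested 0.5-2.5 h post-dose.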
# Rattus norvegicus [6] = assay: Anti-dynamic allodynia effect in Sprague-Dawley rat SNL model assessed as latency to paw withdrawal 100 mg/kg, ip after 1.5 hrs; format: functional; settings: route intraperitoneal; how it was run: as §4
# Mus musculus [7] = assay: Neurotoxicity in Swiss Albino mouse at 300 mg/kg, ip after 0.5 hr by rotarod test; format: functional, organism-based; parameters: dose 300 mg/kg
# How it was run: (§5)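 Swiss mice (20-25 g) are trained on an accelerating rotorod (10 rpm, 3.2 cm rod), then injected i.p. at 30, 100 or 300 mg/kg, with three per group. Neurotoxicity means failure to keep equilibrium for at least 1 min in each of three trials, checked at 0.5 and 4 h. The value reported is the minimum dose affecting half or more of the mice.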
# Rattus norvegicus [8] = assay: Effect on spontaneous pain in Sprague-Dawley rat SNL model assessed as duration of paw withdrawal at 100 mg/kg, ip after 1 hr; format: functional; settings: route intraperitoneal; how it was run: as §2
# Rattus norvegicus [9] = assay: Antihyperalgesic effects in Sprague-Dawley rat CCI model assessed as duration of paw withdrawal at 100 mg/kg, ip after 1.5 hrs; format: functional; settings: route intraperitoneal
# Mus musculus [10] = assay: Analgesic activity in Swiss Albino mouse assessed as number of acetic acid-induced writhing per 30 min after 100 mg/kg, ip; format: functional; settings: route intraperitoneal
# How it was run: (§6)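 Mice in groups of six dosed i.p. at 100 mg/kg, controls receiving 30% v/v PEG 400 in water. Writhing induced by i.p. 0.1 mL of 3% v/v acetic acid 1 h after drug. Writhes (abdominal stretch with at least one hind limb extended) counted over 30 min; % inhibition calculated. Mean ± SEM, Student's t test.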
# Rattus norvegicus [11] = assay: Effect on spontaneous pain in Sprague-Dawley rat SNL model assessed as duration of paw withdrawal at 100 mg/kg, ip after 2 hrs; format: functional; settings: route intraperitoneal; how it was run: as §2
# Mus musculus [12] = assay: Anticonvulsant activity in Swiss Albino mouse at 300 mg/kg, ip after 0.5 hr by scSTY test; format: functional, organism-based; parameters: dose 300 mg/kg; how it was run: as §1
# Rattus norvegicus [13] = assay: Anti-dynamic allodynia effect in Sprague-Dawley rat SNL model assessed as latency to paw withdrawal 100 mg/kg, ip after 0.5 hr; format: functional; settings: route intraperitoneal; how it was run: as §4
# Mus musculus [14] = assay: Anticonvulsant activity in Swiss Albino mouse at 300 mg/kg, ip after 0.5 hr by scPTZ test; format: functional, organism-based; parameters: dose 300 mg/kg; how it was run: as §1
# Rattus norvegicus [15] = assay: Anti-cold allodynia effect in Sprague-Dawley rat SNL model assessed as duration of paw withdrawal 100 mg/kg, ip after 2.5 hrs; format: functional; settings: route intraperitoneal; how it was run: as §3
# Rattus norvegicus [16] = assay: Effect on spontaneous pain in Sprague-Dawley rat SNL model assessed as duration of paw withdrawal at 100 mg/kg, ip after 1.5 hrs; format: functional; settings: route intraperitoneal; how it was run: as §2
# Rattus norvegicus [17] = assay: Antihyperalgesic effects in Sprague-Dawley rat CCI model assessed as duration of paw withdrawal at 100 mg/kg, ip after 0.5 hr; format: functional; settings: route intraperitoneal
# Rattus norvegicus [18] = species: Rattus norvegicus; assay: Anti-dynamic allodynic effect in Sprague-Dawley rat CCI model assessed as latency to paw withdrawal after 2.5 hr; format: functional
# How it was run: (§7)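 Rats with sciatic nerve chronic constriction injury (pentobarbital 65 mg/kg i.p. anaesthesia), baseline and day 9 testing, then drug per randomization table. After 10 min acclimatization, affected plantar surface stroked mildly with a cotton-bud; paw lift recorded. n = 4; retested 0.5-2.5 h post-dose.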
# Rattus norvegicus [19] = assay: Anti-dynamic allodynia effect in Sprague-Dawley rat SNL model assessed as latency to paw withdrawal 100 mg/kg, ip after 1 hr; format: functional; settings: route intraperitoneal; how it was run: as §4
# Rattus norvegicus [20] = assay: Antihyperalgesic effects in Sprague-Dawley rat CCI model assessed as duration of paw withdrawal at 100 mg/kg, ip after 2.5 hrs; format: functional; settings: route intraperitoneal
# Rattus norvegicus [21] = species: Rattus norvegicus; assay: Anti-dynamic allodynic effect in Sprague-Dawley rat CCI model assessed as latency to paw withdrawal after 1 hr; format: functional; how it was run: as §7
# Rattus norvegicus [22] = species: Rattus norvegicus; assay: Anti-dynamic allodynic effect in Sprague-Dawley rat CCI model assessed as latency to paw withdrawal after 0.5 hr; format: functional; how it was run: as §7
# Rattus norvegicus [23] = assay: Anti-cold allodynia effect in Sprague-Dawley rat SNL model assessed as duration of paw withdrawal 100 mg/kg, ip after 0.5 hr; format: functional; settings: route intraperitoneal; how it was run: as §3
# Mus musculus [24] = assay: Anticonvulsant activity in Swiss Albino mouse at 300 mg/kg, ip after 4 hrs by MES test; format: functional, organism-based; parameters: dose 300 mg/kg; how it was run: as §1
# Rattus norvegicus [25] = assay: Anti-dynamic allodynia effect in Sprague-Dawley rat SNL model assessed as latency to paw withdrawal 100 mg/kg, ip after 2.5 hrs; format: functional; settings: route intraperitoneal; how it was run: as §4
# Mus musculus [26] = assay: Analgesic activity in Swiss Albino mouse assessed as inhibition of acetic acid-induced writhing responses at 100 mg/kg, ip; format: functional; settings: route intraperitoneal; how it was run: as §6
# Rattus norvegicus [27] = assay: Antihyperalgesic effects in Sprague-Dawley rat CCI model assessed as duration of paw withdrawal at 100 mg/kg, ip after 1 hr; format: functional; settings: route intraperitoneal
# Mus musculus [28] = assay: Anticonvulsant activity in Swiss Albino mouse at 300 mg/kg, ip after 4 hrs by scSTY test; format: functional, organism-based; parameters: dose 300 mg/kg; how it was run: as §1
# Rattus norvegicus [29] = assay: Anti-cold allodynia effect in Sprague-Dawley rat SNL model assessed as duration of paw withdrawal 100 mg/kg, ip after 1 hrs; format: functional; settings: route intraperitoneal; how it was run: as §3
# Rattus norvegicus [30] = assay: Effect on spontaneous pain in Sprague-Dawley rat SNL model assessed as duration of paw withdrawal at 100 mg/kg, ip after 0.5 hr; format: functional; settings: route intraperitoneal; how it was run: as §2
# Mus musculus [31] = assay: Anticonvulsant activity in Swiss Albino mouse at 300 mg/kg, ip after 0.5 hr by MES test; format: functional, organism-based; parameters: dose 300 mg/kg; how it was run: as §1
# Rattus norvegicus [32] = species: Rattus norvegicus; assay: Anti-dynamic allodynic effect in Sprague-Dawley rat CCI model assessed as latency to paw withdrawal after 1.5 hr; format: functional; how it was run: as §7
# Rattus norvegicus [33] = species: Rattus norvegicus; assay: Anti-dynamic allodynic effect in Sprague-Dawley rat CCI model assessed as latency to paw withdrawal after 2 hr; format: functional; how it was run: as §7
# Rattus norvegicus [34] = assay: Antihyperalgesic effects in Sprague-Dawley rat CCI model assessed as duration of paw withdrawal at 100 mg/kg, ip after 2 hrs; format: functional; settings: route intraperitoneal
# Rattus norvegicus [35] = assay: Anti-cold allodynia effect in Sprague-Dawley rat SNL model assessed as duration of paw withdrawal 100 mg/kg, ip after 2 hrs; format: functional; settings: route intraperitoneal; how it was run: as §3
# Mus musculus [36] = assay: Neurotoxicity in Swiss Albino mouse at 300 mg/kg, ip after 4 hrs by rotarod test; format: functional, organism-based; parameters: dose 300 mg/kg; how it was run: as §5
smiles,measurement,setting,value
O=C(O)CCCNC(=O)N/N=C(\c1ccccc1)c1ccc(Br)cc1,Activity,Mus musculus [1],inactive
same,Activity,Mus musculus [2],inactive
same,Activity,Rattus norvegicus [3],8.7 s
same,Activity,Rattus norvegicus [4],11.8 s
same,Activity,Rattus norvegicus [5],10.3 s
same,Activity,Rattus norvegicus [6],10.8 s
same,Activity,Mus musculus [7],inactive
same,Activity,Rattus norvegicus [8],28.5 s
same,Activity,Rattus norvegicus [9],5.1 s
same,Activity,Mus musculus [10],21
same,Activity,Rattus norvegicus [11],10.1 s
same,Activity,Mus musculus [12],Active
same,Activity,Rattus norvegicus [13],9.8 s
same,Activity,Mus musculus [14],inactive
same,Activity,Rattus norvegicus [15],10.2 s
same,Activity,Rattus norvegicus [16],23.1 s
same,Activity,Rattus norvegicus [17],20.5 s
same,Activity,Rattus norvegicus [18],11.3 s
same,Activity,Rattus norvegicus [19],10.6 s
same,Activity,Rattus norvegicus [20],5.6 s
same,Activity,Rattus norvegicus [21],10.3 s
same,Activity,Rattus norvegicus [22],11.4 s
same,Activity,Rattus norvegicus [23],19.1 s
same,Activity,Mus musculus [24],inactive
same,Activity,Rattus norvegicus [25],10.23 s
same,inhibition in vivo at 100 mg/kg,Mus musculus [26],89%
same,Activity,Rattus norvegicus [27],8.5 s
same,Activity,Mus musculus [28],Active
same,Activity,Rattus norvegicus [29],23.8 s
same,Activity,Rattus norvegicus [30],25.1 s
same,Activity,Mus musculus [31],Active
same,Activity,Rattus norvegicus [32],10.6 s
same,Activity,Rattus norvegicus [33],10.9 s
same,Activity,Rattus norvegicus [34],7.3 s
same,Activity,Rattus norvegicus [35],10.8 s
same,Activity,Mus musculus [36],inactive
